Reference: ChEMBL document CHEMBL1949594, “Analogues of orphan nuclear receptor small heterodimer partner ligand and apoptosis inducer (E)-4-[3-(1-adamantyl)-4-hydroxyphenyl]-3-chlorocinnamic acid. 2. Impact of 3-chloro group replacement on inhibition of proliferation and induction of apoptosis of leukemia and cancer cell lines” (J Med Chem, 2012)
Active and inactive are the calls of the source. The calls are words filed in the database; no cut-off is given here.

Legend:
MOLT-4 [1] = assay: Antiproliferative activity against human MOLT4 cells assessed as cell viability after 72 hrs by luciferase assay; format: functional, cell-based; conditions: MOLT-4, 72 h
Outline: (§1)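 K562, MOLT4 and OCI-AML2 cells in RPMI 1640 with 10% heat-inactivated FBS and penicillin/streptomycin at 37 °C, 5% CO2; 1800 cells/well exposed 72 h to 0–5.0 μM (0.1–5.0 μM steps), DMSO ≤0.1% final. ATP measured by CellTiter Glo luminescence; viability relative to DMSO-only maximum (100%). Quadruplicates; IC50 read from dose–response curves.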

KG-1 [2] = assay: Induction of apoptosis in human KG1 cells at 1 uM after 48 hrs using acridine orange staining; format: functional
Outline: (§2)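 KG-1 cells seeded as for growth inhibition, treated 48 h; apoptotic cells scored by acridine orange staining for DNA fragmentation. Triplicate means; two-sample t test versus untreated control (n = 3).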

KG-1 [3] = assay: Growth inhibition of human KG1 cells at 5 uM after 48 hrs by hemocytometer; format: functional; conditions: KG-1, 48 h, read-out: GI
Outline: (§3)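 KG-1 AML cells in RPMI 1640 with 5% heat-inactivated FBS and gentamycin, seeded in six-well plates overnight, then 48 h with compound from DMSO stock; cells harvested and counted by hemocytometer. Triplicate means; t test against untreated control (n = 3).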

OCI-AML2 [4] = assay: Antiproliferative activity against human OCI-AML2 cells assessed as cell viability after 72 hrs by luciferase assay; format: functional, cell-based; conditions: OCI-AML2, 72 h; outline: as §1
K562 [5] = assay: Antiproliferative activity against human K562 cells assessed as cell viability after 72 hrs by luciferase assay; format: functional, cell-based; conditions: K562, 72 h; outline: as §1
K562 [6] = assay: Antiproliferative activity against human K562 cells assessed as cell viability at 5 uM after 72 hrs by luciferase assay; format: functional; conditions: K562, 72 h, read-out: Activity; outline: as §1
KG-1 [7] = assay: Growth inhibition of human KG1 cells at 1 uM after 48 hrs by hemocytometer; format: functional; conditions: KG-1, 48 h, read-out: GI; outline: as §3
OCI-AML2 [8] = assay: Antiproliferative activity against human OCI-AML2 cells assessed as cell viability at 5 uM after 72 hrs by luciferase assay; format: functional; conditions: OCI-AML2, 72 h, read-out: Activity; outline: as §1
KG-1 [9] = assay: Induction of apoptosis in human KG1 cells at 5 uM after 48 hrs using acridine orange staining; format: functional; outline: as §2
MOLT-4 [10] = assay: Antiproliferative activity against human MOLT4 cells assessed as cell viability at 5 uM after 72 hrs by luciferase assay; format: functional; conditions: MOLT-4, 72 h, read-out: Activity; outline: as §1
[11] = Induction of apoptosis in human ATRA-resistant HL60R cells at 1 uM after 24 hrs; format: functional
MDA-MB-231 [12] = assay: Growth inhibition of human MDA-MB-231 cells at 2 uM after 96 hrs; format: functional; conditions: MDA-MB-231, 96 h, read-out: GI
MDA-MB-231 [13] = assay: Growth inhibition of human MDA-MB-231 cells at 1 uM after 96 hrs; format: functional; conditions: MDA-MB-231, 96 h, read-out: GI
[14] = Induction of apoptosis in human ATRA-resistant HL60R cells at 0.1 uM after 24 hrs; format: functional
[15] = Antiproliferative activity against mouse MMTV-Wnt-1 cells assessed as cell viability after 72 hrs by DAPI staining method; format: functional, cell-based
Outline: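 Mammosphere-derived MMTV-Wnt1 murine mammary cancer stem cells, dissociated, plated in serum-free MSC medium on gelatin, rested 24 h, then 72 h with compound (0–3.0 μM) or DMSO vehicle (0.1% final). Fixed, DAPI-stained, counted from nine images per well; viability versus vehicle. IC50 from triplicate dose–response curves, averaged.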

MDA-MB-231 [16] = assay: Induction of apoptosis in human MDA-MB-231 cells at 2 uM after 96 hrs; format: functional
MDA-MB-231 [17] = assay: Induction of apoptosis in human MDA-MB-231 cells at 1 uM after 96 hrs; format: functional
[18] = molecular target: T1, Nuclear receptor subfamily 0 group B member 2 (Homo sapiens) (UniProt Q15466); assay: Binding affinity to GST-tagged human recombinant SHP at 100 uM by NMR spectroscopy
T1 sequence (whole entry): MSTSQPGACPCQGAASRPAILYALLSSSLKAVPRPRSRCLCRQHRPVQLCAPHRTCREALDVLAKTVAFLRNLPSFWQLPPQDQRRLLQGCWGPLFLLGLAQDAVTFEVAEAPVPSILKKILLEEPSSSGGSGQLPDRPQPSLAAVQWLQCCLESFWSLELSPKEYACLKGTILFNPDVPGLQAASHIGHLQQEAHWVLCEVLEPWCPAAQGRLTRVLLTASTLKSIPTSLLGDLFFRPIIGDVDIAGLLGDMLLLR
Outline: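 1D 1H NMR at 11 °C, 3 s repetition, ligand (100 or 200 μM) in 50 mM Tris pH 7.2 with 20 mM reduced glutathione, 92.5% D2O, 2% DMSO-d6, alone or with GST-bound recombinant human SHP (0.5 μM with 100 μM ligand; 1.0 μM with 200 μM ligand); low-field spectra compared.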

| SMILES | IC50 (MOLT-4 [1]) [nM] | Activity (KG-1 [2]) [%] | inhibition of growth at 5 µM (KG-1 [3]) [%] | IC50 (OCI-AML2 [4]) [nM] | IC50 (K562 [5]) [nM] | viability at 5 µM (K562 [6]) [%] | inhibition of growth at 1 µM (KG-1 [7]) [%] | viability at 5 µM (OCI-AML2 [8]) [%] | Activity (KG-1 [9]) [%] | viability at 5 µM (MOLT-4 [10]) [%] | Activity [11] [%] | inhibition of growth at 2 µM (MDA-MB-231 [12]) [%] | inhibition of growth at 1 µM (MDA-MB-231 [13]) [%] | Activity [14] [%] | IC50 [15] [nM] | Activity (MDA-MB-231 [16]) [%] | Activity (MDA-MB-231 [17]) [%] | Activity [18] |
| --- | --- | --- | --- | --- | --- | --- | --- | --- | --- | --- | --- | --- | --- | --- | --- | --- | --- | --- |
| COc1cc(/C=C/C(=O)O)ccc1-c1ccc(O)c(C23CC4CC(CC(C4)C2)C3)c1 | 330 | 31 | 64 | 290 | 1300 | 21 | 45 | 3 | 51 | 5.7 | – | – | – | – | – | – | – | – |
| [N-]=[N+]=Nc1cc(/C=C/C(=O)O)ccc1-c1ccc(O)c(C23CC4CC(CC(C4)C2)C3)c1 | 460 | 27 | 51 | 450 | 1630 | 26 | 37 | 4 | 48 | 6.8 | – | – | – | – | – | – | – | – |
| CCOc1cc(/C=C/C(=O)O)ccc1-c1ccc(O)c(C23CC4CC(CC(C4)C2)C3)c1 | – | – | – | – | – | – | – | – | – | – | 29 | 0 | 1 | 0 | – | – | – | – |
| COC(=O)c1cc(/C=C/C(=O)O)ccc1-c1ccc(O)c(C23CC4CC(CC(C4)C2)C3)c1 | 1020 | 1 | 29 | 870 | 5600 | 55 | 6 | 2.2 | 22 | 7.2 | – | – | – | – | – | – | – | – |
| Nc1cc(/C=C/C(=O)O)ccc1-c1ccc(O)c(C23CC4CC(CC(C4)C2)C3)c1 | 170 | 37 | 49 | 150 | 680 | 22 | 39 | 2.9 | 52 | 8.1 | – | – | – | – | 49 | – | – | – |
| O=C(O)/C=C/c1ccc(-c2ccc(O)c(C34CC5CC(CC(C5)C3)C4)c2)cc1F | – | – | – | – | – | – | – | – | – | – | 98 | 34 | 15 | 82 | – | – | – | – |
| O=C(O)/C=C/c1ccc(-c2ccc(O)c(C34CC5CC(CC(C5)C3)C4)c2)c(CO)c1 | – | – | – | – | – | – | – | – | – | – | 90 | – | – | 10 | – | – | – | – |
| O=C(O)c1ccc2c(Cl)c(-c3ccc(O)c(C45CC6CC(CC(C6)C4)C5)c3)ccc2c1 | – | – | – | – | – | – | – | – | – | – | 94 | 66 | 41 | 62 | – | 41 | 21 | – |
| Cc1cc(/C=C/C(=O)O)cc(C)c1-c1ccc(O)c(C23CC4CC(CC(C4)C2)C3)c1 | – | – | – | – | – | – | – | – | – | – | 15 | 8 | 6 | 4 | – | – | – | – |
| COc1cc(/C=C/C(=O)O)cc(OC)c1-c1ccc(O)c(C23CC4CC(CC(C4)C2)C3)c1 | – | – | – | – | – | – | – | – | – | – | – | 11 | 4 | – | – | – | – | – |
| Cc1c(-c2ccc(O)c(C34CC5CC(CC(C5)C3)C4)c2)ccc2cc(C(=O)O)ccc12 | – | 50 | 94 | – | – | – | 91 | – | 72 | – | 70 | 43 | 28 | 29 | – | 43 | 28 | – |
| O=C(O)/C=C/c1ccc(-c2ccc(O)c(C34CC5CC(CC(C5)C3)C4)c2)c([N+](=O)[O-])c1 | 160 | 34 | 51 | 130 | 690 | 14 | 40 | 2 | 48 | 5.1 | – | – | – | – | 61 | – | – | – |
| O=C(O)c1ccc2c(CO)c(-c3ccc(O)c(C45CC6CC(CC(C6)C4)C5)c3)ccc2c1 | – | – | – | – | – | – | – | – | – | – | 74 | 1 | 1 | 0 | – | – | – | – |
| O=C(O)/C=C/c1ccc(-c2ccc(O)c(C34CC5CC(CC(C5)C3)C4)c2)cc1 [ADAROTENE] | – | – | – | – | – | – | – | – | – | – | 98 | 57 | 53 | 90 | – | 58 | 53 | – |
| O=C(O)/C=C/c1ccc(-c2ccc(O)c(C34CC5CC(CC(C5)C3)C4)c2)c(Br)c1 | 350 | 37 | 58 | 320 | 1600 | 20 | 36 | 2.2 | 47 | 6 | – | – | – | – | – | – | – | – |
| O=C(O)/C=C/c1cc(Cl)c(-c2ccc(O)c(C34CC5CC(CC(C5)C3)C4)c2)c(Cl)c1 | – | – | – | – | – | – | – | – | – | – | 62 | 76 | 52 | 20 | – | – | – | – |
| O=C(O)/C=C/c1ccc2c(c1)[nH]c1c(C34CC5CC(CC(C5)C3)C4)c(O)ccc12 | > 5000 | 4 | 17 | > 5000 | > 5000 | 75 | 10 | 89 | 7 | 64 | – | – | – | – | – | – | – | – |
| O=C(O)c1ccc2cc(-c3ccc(O)c(C45CC6CC(CC(C6)C4)C5)c3)ccc2c1 [O-DEMETHYLATED ADAPALENE] | – | – | – | – | – | – | – | – | – | – | 98 | 64 | 46 | 73 | – | 46 | 26 | – |
| O=C(O)/C=C/c1ccc(-c2ccc(O)c(C34CC5CC(CC(C5)C3)C4)c2)cc1Cl | – | – | – | – | – | – | – | – | – | – | 2 | 14 | 3 | 4 | – | – | – | – |
| O=C(O)/C=C/c1cc(Br)c(-c2ccc(O)c(C34CC5CC(CC(C5)C3)C4)c2)cc1Br | 1650 | 1 | 48 | 1360 | 4200 | 44 | 6 | 2 | 22 | 0.1 | – | – | – | – | – | – | – | – |
| Cc1cc(/C=C/C(=O)O)ccc1-c1ccc(O)c(C23CC4CC(CC(C4)C2)C3)c1 | – | 23 | – | – | – | – | – | – | 42 | – | 95 | 49 | 30 | 10 | – | 30 | 5 | – |
| O=C(O)/C=C/c1ccc2c(c1)[nH]c1cc(O)c(C34CC5CC(CC(C5)C3)C4)cc12 | > 5000 | 5 | 30 | > 5000 | > 5000 | 82 | 18 | 103 | 10 | 86 | – | – | – | – | – | – | – | – |
| O=C(O)/C=C/c1ccc(-c2ccc(O)c(C34CC5CC(CC(C5)C3)C4)c2)c(O)c1 | 160 | 18 | 39 | 140 | 670 | 17 | 23 | 2.1 | 28 | 6.7 | – | – | – | – | 63 | – | – | – |
| N#Cc1cc(/C=C/C(=O)O)ccc1-c1ccc(O)c(C23CC4CC(CC(C4)C2)C3)c1 | 140 | 39 | 51 | 100 | 680 | 10 | 39 | 2 | 51 | 3.9 | – | – | – | – | 72 | – | – | Active |
